We go through three compounds from ChEMBL document CHEMBL1125823, “2-Phenylindole-linked [2-(aminoalkyl)pyridine]dichloroplatinum(II): complexes with a selective action on estrogen receptor positive mammary tumors” (1991).

Assay [1] has as its system MCF7. The assay can be described thus: Effect on Estrogen receptor positive MCF-7 human breast cancer cell proliferation at 5x10E-6M (control = 24.4+/-3.8). The format is functional. An outline of the steps: (§1)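 MCF-7 cells were kept in MEM with 5% charcoal-treated newborn calf serum and phenol red for 2 weeks, then about 2×10^4 cells were plated per well. Compounds in 0.1% DMF were added 2 days later and renewed on day 4; DMF alone served as control. Coulter cell counts were taken on day 5; mean of six dishes ± SD; % T/C.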

Assay [2] concerns MCF7. The assay can be described thus: Effect on [3H]thymidine incorporation into estrogen receptor positive MCF-7 human breast cancer cells at 1*10^-6 M (control = 10.2+/-1.4). The format is functional. The method in brief: (§2)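 MCF-7 cells were grown in MEM with charcoal-treated 5% newborn calf serum and phenol red, then treated with compounds in 0.1% DMF (renewed on day 4) alongside DMF controls. They were labeled 3 days later with 1 µCi [³H]thymidine per well for 2 h, and incorporated radioactivity per dish was measured; mean of six dishes ± SD; % T/C.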

Assay [3] deals with MCF7. The assay can be described thus: Effect on [3H]thymidine incorporation into estrogen receptor positive MCF-7 human breast cancer cells at 5*10e-6 M (control = 10.2+/-1.4). The format is functional. The method in brief:
(§3)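 MCF-7 cells in improved MEM with glutamine, gentamycin and 5% newborn calf serum, switched to charcoal-treated serum two weeks ahead; phenol red present; 37 °C, 5% CO2. About 2×10^4 cells plated per well; compound in 0.1% DMF added 2 days later, renewed on day 4; labelled 3 days later with 1 μCi [3H]thymidine per well for 2 h; cpm/dish, mean of six dishes ± SD.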
In general terms: Uptake of a labelled nucleoside into DNA is a usual measure of proliferation.

The subject of assay [4] is MCF7. The assay can be described thus: Effect on Estrogen receptor positive MCF-7 human breast cancer cell proliferation at 1x10E-6M (control = 24.4+/-3.8). The assay is classed as functional. The method in brief:
as §1

Assay [5] has as its target T1, Estrogen receptor (Mus musculus) (UniProt O08537+P19785). In words: Percent inhibition of estrone stimulated uterotrophic effect in mice at 15 ug. The format is functional. The method in brief: (§4)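 Immature mice given test compound per animal sc on three consecutive days together with 0.4 μg estrone/animal/day. Killed 24 h after last injection; uteri fixed in Bouin, dried 100 °C 24 h and weighed. Inhibition = 100 − [(W_S,T − W_V)/(W_S − W_V) × 100] using relative uterus weights; 6-10 animals; Wilcoxon-Mann-Whitney U test.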
Target sequence in this assay (O08537 whole entry, looked up): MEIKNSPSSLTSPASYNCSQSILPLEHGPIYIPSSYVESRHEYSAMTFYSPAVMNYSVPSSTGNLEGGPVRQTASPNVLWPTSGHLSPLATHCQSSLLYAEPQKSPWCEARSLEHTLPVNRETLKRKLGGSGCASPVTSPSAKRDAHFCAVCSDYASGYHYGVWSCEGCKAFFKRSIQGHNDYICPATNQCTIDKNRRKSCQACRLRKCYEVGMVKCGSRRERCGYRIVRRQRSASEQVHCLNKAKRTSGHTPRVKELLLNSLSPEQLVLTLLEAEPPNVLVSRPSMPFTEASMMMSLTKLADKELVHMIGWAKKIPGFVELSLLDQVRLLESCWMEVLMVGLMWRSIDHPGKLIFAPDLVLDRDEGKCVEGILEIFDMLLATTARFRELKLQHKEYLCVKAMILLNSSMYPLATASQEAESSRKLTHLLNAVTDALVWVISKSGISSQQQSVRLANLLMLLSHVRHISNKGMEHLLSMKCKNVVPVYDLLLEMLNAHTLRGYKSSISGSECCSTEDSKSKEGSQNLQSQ
Target sequence in this assay (P19785 whole entry, looked up): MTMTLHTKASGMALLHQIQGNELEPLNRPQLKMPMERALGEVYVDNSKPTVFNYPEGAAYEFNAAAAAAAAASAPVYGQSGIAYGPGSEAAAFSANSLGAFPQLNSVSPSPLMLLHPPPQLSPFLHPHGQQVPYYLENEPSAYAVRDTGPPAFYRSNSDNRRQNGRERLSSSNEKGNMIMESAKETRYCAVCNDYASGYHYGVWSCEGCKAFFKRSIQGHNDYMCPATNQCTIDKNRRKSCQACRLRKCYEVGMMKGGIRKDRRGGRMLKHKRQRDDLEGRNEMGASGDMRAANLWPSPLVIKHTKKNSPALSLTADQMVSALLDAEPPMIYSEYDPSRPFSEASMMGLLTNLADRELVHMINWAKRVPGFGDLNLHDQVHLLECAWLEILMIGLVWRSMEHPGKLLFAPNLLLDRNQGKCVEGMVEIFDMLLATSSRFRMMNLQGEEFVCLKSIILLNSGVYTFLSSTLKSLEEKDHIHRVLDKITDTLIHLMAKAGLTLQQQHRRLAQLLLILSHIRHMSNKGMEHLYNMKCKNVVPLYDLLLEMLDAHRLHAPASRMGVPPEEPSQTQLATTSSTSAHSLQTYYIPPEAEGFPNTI

Assay [6] addresses T1, Estrogen receptor (Mus musculus). The assay can be described thus: Percent inhibition of estrone stimulated uterotrophic effect in mice at 150 ug. The format is functional. The method in brief:
as §4
Target sequence in this assay (O08537 whole entry, looked up): as the sequence (O08537 whole entry, looked up) above
Target sequence in this assay (P19785 whole entry, looked up): as the sequence (P19785 whole entry, looked up) above

The target is the same in assay [7]. The assay can be described thus: Uterotrophic effect in mice as relative uterine weight(mg) at 15 ug (control = […]+/-1.7). The format is functional, tissue-based.
Target sequence in this assay (O08537 whole entry, looked up): as the sequence (O08537 whole entry, looked up) above
Target sequence in this assay (P19785 whole entry, looked up): as the sequence (P19785 whole entry, looked up) above
Assay [8] shares this target. The assay can be described thus: Uterotrophic effect in mice as relative uterine weight(mg) at 150 ug (control = […]+/-1.7). The assay is classed as functional, tissue-based.
Target sequence in this assay (O08537 whole entry, looked up): as the sequence (O08537 whole entry, looked up) above
Target sequence in this assay (P19785 whole entry, looked up): as the sequence (P19785 whole entry, looked up) above
Assay [9] concerns MCF7. The assay can be described thus: Effect on Estrogen receptor positive MCF-7 human breast cancer cell proliferation at 1x10E-6M. The format is functional. An outline of the steps:
as §1

Assay [10] deals with MCF7. The assay can be described thus: Effect on Estrogen receptor positive MCF-7 human breast cancer cell proliferation at 5x10E-6M. The format is functional. An outline of the steps:
as §1

The target in assay [11] is T1, Estrogen receptor (Mus musculus). In words: Anti-uterotrophic effect in hormone-dependent transplant MXT bearing mice as relative uterine weight in treated and control mice at 12.5 mg (control=100+/-24). The assay is classed as functional.
Target sequence in this assay (O08537 whole entry, looked up): as the sequence (O08537 whole entry, looked up) above
Target sequence in this assay (P19785 whole entry, looked up): as the sequence (P19785 whole entry, looked up) above
The species entered for assay [12] is Mus musculus. In words: Anti-tumor activity in hormone-dependent transplant MXT mammary tumor bearing mice at 12.5 mg (control=197+/-130). The assay is classed as functional.
The target of assay [13] is T1, Estrogen receptor (Mus musculus). In words: Anti-uterotrophic effect in mice as relative uterine weight(mg) at 15 ug. The assay is classed as functional. The method in brief: (§5)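 Immature mice received the compound sc per animal on three consecutive days, alone or with 0.4 µg estrone per animal per day. Uteri were taken 24 h after the last injection, Bouin-fixed, dried at 100 °C for 24 h and weighed. Relative uterus weight = dry weight (mg)/body weight (g) × 100; mean of 6-10 animals ± SD; Mann-Whitney U test.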
Target sequence in this assay (O08537 whole entry, looked up): as the sequence (O08537 whole entry, looked up) above
Target sequence in this assay (P19785 whole entry, looked up): as the sequence (P19785 whole entry, looked up) above

Assay [14] shares this target. In words: Anti-uterotrophic effect in mice as relative uterine weight(mg) at 150 ug. The format is functional. The method in brief: as §5
The subject of assay [15] is MCF7. The assay can be described thus: Effect on [3H]thymidine incorporation into estrogen receptor positive MCF-7 human breast cancer cells at 1x10E-6M. The assay is classed as functional. The method in brief:
as §2

Assay [16] has as its system MCF7. In words: Effect on [3H]thymidine incorporation into estrogen receptor positive MCF-7 human breast cancer cells at 5x10E-6M. The format is functional. An outline of the steps:
as §3

The species named for assay [17] is Mus musculus. The assay can be described thus: Relative tumor weight in treated compared to control mice bearing hormone-dependent transplanted MXT mammary tumors at 12.5 mg.
The subject of assay [18] is MCF7. The assay can be described thus: Effect on Estrogen receptor positive MCF-7 human breast cancer cell proliferation at 1x10E-6M (control = 62.7+/-8.8). The format is functional. An outline of the steps: as §1
Assay [19] relates to MCF7. In words: Effect on Estrogen receptor positive MCF-7 human breast cancer cell proliferation at 5x10E-6M (control = 62.7+/-8.8). The assay is classed as functional. The method in brief:
as §1

Assay [20] deals with MCF7. In words: Effect on Estrogen receptor positive MCF-7 human breast cancer cell proliferation at 5x10E-7M (control = 62.7+/-8.8). The format is functional. An outline of the steps:
as §1

Assay [21] deals with MCF7. The assay can be described thus: (§6) Effect on [3H]thymidine incorporation into estrogen receptor positive MCF-7 human breast cancer cells at 5x10E-7M (control=48.6+/-3.6). The format is functional. An outline of the steps: as §3
Assay [22] has as its system MCF7. In words: Effect on [3H]thymidine incorporation into estrogen receptor positive MCF-7 human breast cancer cells at 1x10E-6M (control = 48.6+/-3.6). The assay is classed as functional. An outline of the steps:
as §2

Assay [23] has as its system MCF7. In words: Effect on [3H]thymidine incorporation into estrogen receptor positive MCF-7 human breast cancer cells at 5x10E-6M (control = 48.6+/-3.6). The format is functional. An outline of the steps:
as §3

The target of assay [24] is T1, Estrogen receptor (Mus musculus). The assay can be described thus: Uterotrophic effect in mice as relative uterine weight(mg) at 15 ug (control = 14.5+/-2.1). The assay is classed as functional, tissue-based. An outline of the steps: (§7)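 Immature mice dosed sc per animal on three consecutive days; vehicle controls. Killed and weighed 24 h after last injection; uteri fixed in Bouin solution 2 h, washed with alcoholic LiCl, dried at 100 °C for 24 h. Relative uterus weight = uterine dry weight (mg)/body weight (g) × 100; mean of 6-10 animals ± SD.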

The target is the same in assay [25]. In words: Uterotrophic effect in mice as relative uterine weight(mg) at 150 ug (control = 14.5+/-2.1). The format is functional, tissue-based. The method in brief: as §7
Assay [26] has as its system MCF7. In words: Effect on Estrogen receptor positive MCF-7 human breast cancer cell proliferation at 5x10E-7M. The assay is classed as functional. An outline of the steps:
as §1

Assay [27] has as its target T1, Estrogen receptor (Mus musculus). The assay can be described thus: Anti-uterotrophic effect in hormone-dependent transplant MXT bearing mice as relative uterine weight in treated and control mice at 12.2 mg (control=100+/-24). The assay is classed as functional.
For assay [28], the species on record is Mus musculus. The assay can be described thus: Anti-tumor activity in hormone-dependent transplant MXT mammary tumor bearing mice at 12.2 mg (control=197+/-130). The assay is classed as functional.
Assay [29] has as its system MCF7. The assay can be described thus: Effect on [3H]thymidine incorporation into estrogen receptor positive MCF-7 human breast cancer cells at 5x10E-7M.
Assay [30] is filed under the species Mus musculus. The assay can be described thus: Relative tumor weight in treated compared to control mice bearing hormone-dependent transplanted MXT mammary tumors at 12.2 mg.
In assay [31] the test system is MCF7. Described as §6. The format is functional, cell-based. An outline of the steps:
as §3

Assay [32] addresses T1, Estrogen receptor (Mus musculus). The assay can be described thus: Uterotrophic effect in mice as relative uterine weight(mg) at 25 ug (control = 14.5+/-2.1). The assay is classed as functional, tissue-based. An outline of the steps: as §7
Target sequence in this assay (P19785 whole entry, looked up, chain 1 of 2): as the sequence (P19785 whole entry, looked up) above
Target sequence in this assay (O08537 whole entry, looked up, chain 2 of 2): as the sequence (O08537 whole entry, looked up) above
For assay [33] the target is unchanged. The assay can be described thus: Uterotrophic effect in mice as relative uterine weight(mg) at 250 ug (control = 14.5+/-2.1). The format is functional, tissue-based. The method in brief: as §7
Target sequence in this assay (P19785 whole entry, looked up, chain 1 of 2): as the sequence (P19785 whole entry, looked up) above
Target sequence in this assay (O08537 whole entry, looked up, chain 2 of 2): as the sequence (O08537 whole entry, looked up) above
The species named for assay [34] is Mus musculus. In words: Relative tumor weight in treated compared to control mice bearing hormone-dependent transplanted MXT mammary tumors at 20 mg. The assay is classed as functional, organism-based.
Assay [35] concerns the target T1, Estrogen receptor (Mus musculus). In words: Anti-uterotrophic effect in hormone-dependent transplant MXT bearing mice as relative uterine weight in treated and control mice at 20 mg (control=100+/-24). The format is functional.
Target sequence in this assay (P19785 whole entry, looked up, chain 1 of 2): as the sequence (P19785 whole entry, looked up) above
Target sequence in this assay (O08537 whole entry, looked up, chain 2 of 2): as the sequence (O08537 whole entry, looked up) above
Assay [36] has the same target. In words: Anti-uterotrophic effect in mice as relative uterine weight(mg) at 250 ug. The format is functional. An outline of the steps:
as §5
Target sequence in this assay (P19785 whole entry, looked up, chain 1 of 2): as the sequence (P19785 whole entry, looked up) above
Target sequence in this assay (O08537 whole entry, looked up, chain 2 of 2): as the sequence (O08537 whole entry, looked up) above

The species named for assay [37] is Mus musculus. The assay can be described thus: Antitumor activity in hormone-dependent transplant MXT mammary tumor bearing mice at 20 mg (control=197+/-130). The assay is classed as functional, organism-based.

By inhibition is commonly meant the share of the control response that was lost under treatment. The low end stands for a response near the control, the high end for a response far below the control. For orientation: T/C means the result in the treated group divided by that in the control group, in per cent. With `Cc1c(-c2ccc(O)cc2)n(CCCCCCNC(C)c2ccccn2)c2ccc(O)cc12` (stereo not given), the Cell no/dish in the assay on MCF7 [1] is listed as 95000; in the assay on MCF7 [4], 126000. In addition, the Activity stood at 4600 in the assay on MCF7 [2] and 1200 in the assay with MCF7 [3]. Besides, the values for the inhibition in assay [5] and in [6] were 39% and 77%, respectively. The Relative uterus weight was 14.6 mg in assay [7], 20.2 mg in assay [8], 34.2 mg in assay [13] and 22.4 mg in assay [14]. Moreover, the T/C came out at 52% in the assay with MCF7 [9]; 39% in the assay with MCF7 [10]; 96% in [11]; 46% in the assay with MCF7 [15]; 12% with MCF7 [16]; 75% in the assay listed under Mus musculus [17]. In addition, in the assay listed under Mus musculus [12], the Tumor weight came to 148 mg.

Regarding `Oc1ccc(-c2cc3cc(O)ccc3n2CCCCCCNCc2ccccn2)cc1`, the values for the Cell no/dish with MCF7 [18], with MCF7 [19] and in the assay on MCF7 [20] were 334000, 195000 and 335000, respectively. Moreover, the “[3H] thymidinecpm/dish” value with MCF7 [21] is 22800. Also, the figures for the Activity with MCF7 [22] and in the assay with MCF7 [23] were 20000 and 9600, respectively. Also, the values for the inhibition in [5] and in [6] were 18% and 5%, respectively. Besides, the Relative uterus weight in assay [24] was 13.6 mg; in assay [25], 22.1 mg; in assay [13] it was 40.6 mg; in [14], 46.1 mg. Further, the T/C in the assay on MCF7 [9] came to 53%; in the assay on MCF7 [10], 31%; in the assay on MCF7 [26] it was 54%; in [27], 78%; with MCF7 [15] it was 41%; in the assay on MCF7 [16], 20%. Further, the T/C came out at 47% in the assay with MCF7 [29] and 80% in the assay filed under Mus musculus [30]. In the assay filed under Mus musculus [28], this compound came in with a Tumor weight of 158 mg.

Turning to “[5-hydroxy-2-(4-hydroxyphenyl)-1-[omega-[(2-pyridylmethyl)amino]hexyl]indole]dichloroplatinum (II) complex”, the Cell no/dish amounted to 401000 with MCF7 [18], 345000 with MCF7 [19] and 482000 in the assay with MCF7 [20]. In addition, in the assay with MCF7 [31], the [3H] thymidine cpm/dish is 33400. The Activity in the assay on MCF7 [22] was 27500; in the assay with MCF7 [23], 16700. Also, the Relative uterus weight in assay [32] worked out at 12.7 mg; in assay [33], 16.3 mg; in assay [36] it was 52.7 mg. The T/C was found to be 64% in the assay on MCF7 [9]; 55% in the assay with MCF7 [10]; 77% in the assay with MCF7 [26]; 40% in the assay listed under Mus musculus [34]; 103% in [35]; 57% in the assay with MCF7 [15]. Also, the T/C with MCF7 [16] was 34%. This compound also registered a Tumor weight in the assay filed under Mus musculus [37] of 80 mg.
